# Source: ChEMBL document CHEMBL1146375, “Synthetic studies on novel benzimidazolopeptides with antimicrobial, cytotoxic and anthelmintic potential” (2007)
# Tested on: Escherichia coli
# Assay: Antibacterial activity against Escherichia coli NCIM 2065 after 18 hrs by disc diffusion method
# Format: functional
# Settings: not given
# Method in brief: (§1)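 Modified Kirby-Bauer disc diffusion. Plates inoculated with spore suspension (about 6 × 10⁴ spores mL^-1). Sterile 6 mm paper discs carried test samples at 10 mg mL^-1; ciprofloxacin disc as reference, DMF disc as negative control. Plates held 18 h at 37 °C. Inhibition zone diameters (mm) averaged over triplicate sets.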
row,Compound,inhibition zone (IZ) [mm]
1,COC(=O)[C@H](Cc1ccc(O)cc1)NC(=O)[C@H](C)NC(=O)[C@H](Cc1c[nH]c2ccccc12)NC(=O)c1cc(-c2nc3cc(C)c(C)cc3[nH]2)ccc1O,16

# Tested on: Candida albicans
# Assay: Antifungal activity against Candida albicans MUCC 29 after 48 hrs by disc diffusion method
# Format: functional
# Settings: not given
# Method in brief: (§2)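 Agar well diffusion on plates inoculated with spore suspension in normal saline from cultures on Sabouraud's broth. Wells punched and loaded with test samples or griseofulvin at 10 mg mL^-1, with DMSO as negative control. Incubated 48 h at 37 °C.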
row,Compound,inhibition zone (IZ) [mm]
1,COC(=O)[C@H](Cc1ccc(O)cc1)NC(=O)[C@H](C)NC(=O)[C@H](Cc1c[nH]c2ccccc12)NC(=O)c1cc(-c2nc3cc(C)c(C)cc3[nH]2)ccc1O,17

# Tested on: Escherichia coli
# Assay: Antibacterial activity against Escherichia coli NCIM 2065 after 18 hrs by tube dilution method
# Format: functional
# Settings: NCIM 2065, 18 h
row,Compound,MIC [µg/mL]
1,COC(=O)[C@H](Cc1ccc(O)cc1)NC(=O)[C@H](C)NC(=O)[C@H](Cc1c[nH]c2ccccc12)NC(=O)c1cc(-c2nc3cc(C)c(C)cc3[nH]2)ccc1O,12.5

# Tested on: Staphylococcus aureus
# Assay: Antibacterial activity against Staphylococcus aureus NCIM 2079 after 18 hrs by tube dilution method
# Format: functional
# Settings: NCIM 2079, 18 h
# Method in brief: (§3)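 Tube dilution MIC. Stock diluted in sterile broth to seven concentrations from 200 to 3.1 […]. Each tube inoculated with one loopful of test bacterium and incubated 18 h at 37 °C. MIC read from presence or absence of growth.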
row,Compound,MIC [µg/mL]
1,COC(=O)[C@H](Cc1ccc(O)cc1)NC(=O)[C@H](C)NC(=O)[C@H](Cc1c[nH]c2ccccc12)NC(=O)c1cc(-c2nc3cc(C)c(C)cc3[nH]2)ccc1O,12.5

# Tested on: Pontoscolex corethrurus
# Assay: Anthelmintic activity against Pontoscolex corethrurus ICARBC 408 assessed as mean death time
# Format: functional
# Settings: not given
# Method in brief: (§4)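 Earthworms exposed to test suspensions at 2 mg mL−1, prepared by triturating compound with Tween 80 (0.5%) and distilled water, stirring 30 min, then diluting to 0.2% w/v. Mebendazole suspension was made the same way. Death was confirmed by moving worms into 50 °C warm water and looking for movement. Mean death time (min) taken from triplicate sets.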
row,Compound,Time [min]
1,COC(=O)[C@H](Cc1ccc(O)cc1)NC(=O)[C@H](C)NC(=O)[C@H](Cc1c[nH]c2ccccc12)NC(=O)c1cc(-c2nc3cc(C)c(C)cc3[nH]2)ccc1O,29.34

# Tested on: Microsporum audouinii
# Assay: Antifungal activity against Microsporum audouinii MUCC 545 after 48 hrs by tube dilution method
# Format: functional
# Settings: not given
# Method in brief: (§5)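 Tube dilution MIC as for bacteria (seven concentrations, 200–3.1 […]), with DMSO in place of DMF. Tubes inoculated with fungal culture and incubated 48 h at 37 °C. MIC read from presence or absence of growth.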
row,Compound,MIC [µg/mL]
1,COC(=O)[C@H](Cc1ccc(O)cc1)NC(=O)[C@H](C)NC(=O)[C@H](Cc1c[nH]c2ccccc12)NC(=O)c1cc(-c2nc3cc(C)c(C)cc3[nH]2)ccc1O,12.5

# Tested on: Staphylococcus aureus
# Assay: Antibacterial activity against Staphylococcus aureus NCIM 2079 after 18 hrs by disc diffusion method
# Format: functional
# Settings: not given
# Method in brief: as §1
row,Compound,inhibition zone (IZ) [mm]
1,COC(=O)[C@H](Cc1ccc(O)cc1)NC(=O)[C@H](C)NC(=O)[C@H](Cc1c[nH]c2ccccc12)NC(=O)c1cc(-c2nc3cc(C)c(C)cc3[nH]2)ccc1O,10

# Tested on: Trichophyton benhamiae
# Assay: Antifungal activity against Trichophyton mentagrophytes MUCC 665 after 48 hrs by tube dilution method
# Format: functional, Arthroderma benhamiae
# Settings: not given
# Method in brief: as §5
row,Compound,MIC [µg/mL]
1,COC(=O)[C@H](Cc1ccc(O)cc1)NC(=O)[C@H](C)NC(=O)[C@H](Cc1c[nH]c2ccccc12)NC(=O)c1cc(-c2nc3cc(C)c(C)cc3[nH]2)ccc1O,6

# Tested on: Pontoscolex corethrurus
# Assay: Anthelmintic activity against Pontoscolex corethrurus ICARBC 408 assessed as mean paralyzing time
# Format: functional
# Settings: not given
# Method in brief: (§6)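 Earthworms exposed to test suspensions at 2 mg mL^-1 (0.2% w/v), made by triturating compound with Tween 80 (0.5%) and distilled water, then mechanically stirred 30 min. Mebendazole suspension prepared alike as reference. Paralysis and death times recorded; death confirmed by no movement in 50 °C water. Means from triplicate sets.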
row,Compound,Time [min]
1,COC(=O)[C@H](Cc1ccc(O)cc1)NC(=O)[C@H](C)NC(=O)[C@H](Cc1c[nH]c2ccccc12)NC(=O)c1cc(-c2nc3cc(C)c(C)cc3[nH]2)ccc1O,17.6

# Tested on: Trichophyton benhamiae
# Assay: Antifungal activity against Trichophyton mentagrophytes MUCC 665 after 48 hrs by disc diffusion method
# Format: functional, Arthroderma benhamiae
# Settings: not given
# Method in brief: as §2
row,Compound,inhibition zone (IZ) [mm]
1,COC(=O)[C@H](Cc1ccc(O)cc1)NC(=O)[C@H](C)NC(=O)[C@H](Cc1c[nH]c2ccccc12)NC(=O)c1cc(-c2nc3cc(C)c(C)cc3[nH]2)ccc1O,14

# Tested on: not listed separately
# Assay: Anthelmintic activity against Megascoplex konkanensis ICARBC 211 assessed as mean paralyzing time
# Format: functional
# Settings: not given
# Method in brief: as §6
row,Compound,TIME [h]
1,COC(=O)[C@H](Cc1ccc(O)cc1)NC(=O)[C@H](C)NC(=O)[C@H](Cc1c[nH]c2ccccc12)NC(=O)c1cc(-c2nc3cc(C)c(C)cc3[nH]2)ccc1O,0.228

# Tested on: Eudrilus
# Assay: Anthelmintic activity against Eudrilus sp. assessed as mean paralyzing time
# Format: functional
# Settings: not given
# Method in brief: as §6
row,Compound,Time [min]
1,COC(=O)[C@H](Cc1ccc(O)cc1)NC(=O)[C@H](C)NC(=O)[C@H](Cc1c[nH]c2ccccc12)NC(=O)c1cc(-c2nc3cc(C)c(C)cc3[nH]2)ccc1O,13.41

# Tested on: Pseudomonas aeruginosa
# Assay: Antibacterial activity against Pseudomonas aeruginosa NCIM 2034 after 18 hrs by tube dilution method
# Format: functional
# Settings: NCIM 2034, 18 h
# Method in brief: as §3
row,Compound,MIC [µg/mL]
1,COC(=O)[C@H](Cc1ccc(O)cc1)NC(=O)[C@H](C)NC(=O)[C@H](Cc1c[nH]c2ccccc12)NC(=O)c1cc(-c2nc3cc(C)c(C)cc3[nH]2)ccc1O,6

# Tested on: Aspergillus niger
# Assay: Antifungal activity against Aspergillus niger MUCC 177 after 48 hrs by disc diffusion method
# Format: functional
# Settings: not given
# Method in brief: as §2
row,Compound,inhibition zone (IZ) [mm]
1,COC(=O)[C@H](Cc1ccc(O)cc1)NC(=O)[C@H](C)NC(=O)[C@H](Cc1c[nH]c2ccccc12)NC(=O)c1cc(-c2nc3cc(C)c(C)cc3[nH]2)ccc1O,16

# Tested on: not listed separately
# Assay: Anthelmintic activity against Megascoplex konkanensis ICARBC 211 assessed as mean death time
# Format: functional
# Settings: not given
# Method in brief: as §6
row,Compound,TIME [h]
1,COC(=O)[C@H](Cc1ccc(O)cc1)NC(=O)[C@H](C)NC(=O)[C@H](Cc1c[nH]c2ccccc12)NC(=O)c1cc(-c2nc3cc(C)c(C)cc3[nH]2)ccc1O,0.379

# Tested on: Microsporum audouinii
# Assay: Antifungal activity against Microsporum audouinii MUCC 545 after 48 hrs by disc diffusion method
# Format: functional
# Settings: not given
# Method in brief: as §2
row,Compound,inhibition zone (IZ) [mm]
1,COC(=O)[C@H](Cc1ccc(O)cc1)NC(=O)[C@H](C)NC(=O)[C@H](Cc1c[nH]c2ccccc12)NC(=O)c1cc(-c2nc3cc(C)c(C)cc3[nH]2)ccc1O,11

# Tested on: Candida albicans
# Assay: Antifungal activity against Candida albicans MUCC 29 after 48 hrs by tube dilution method
# Format: functional
# Settings: not given
# Method in brief: as §5
row,Compound,MIC [µg/mL]
1,COC(=O)[C@H](Cc1ccc(O)cc1)NC(=O)[C@H](C)NC(=O)[C@H](Cc1c[nH]c2ccccc12)NC(=O)c1cc(-c2nc3cc(C)c(C)cc3[nH]2)ccc1O,6

# Tested on: Eudrilus
# Assay: Anthelmintic activity against Eudrilus sp. assessed as mean death time
# Format: functional
# Settings: not given
# Method in brief: as §4
row,Compound,Time [min]
1,COC(=O)[C@H](Cc1ccc(O)cc1)NC(=O)[C@H](C)NC(=O)[C@H](Cc1c[nH]c2ccccc12)NC(=O)c1cc(-c2nc3cc(C)c(C)cc3[nH]2)ccc1O,24.07

# Tested on: Pseudomonas aeruginosa
# Assay: Antibacterial activity against Pseudomonas aeruginosa NCIM 2034 after 18 hrs by disc diffusion method
# Format: functional
# Settings: not given
# Method in brief: as §1
row,Compound,inhibition zone (IZ) [mm]
1,COC(=O)[C@H](Cc1ccc(O)cc1)NC(=O)[C@H](C)NC(=O)[C@H](Cc1c[nH]c2ccccc12)NC(=O)c1cc(-c2nc3cc(C)c(C)cc3[nH]2)ccc1O,21

# Tested on: Bacillus subtilis
# Assay: Antibacterial activity against Bacillus subtilis NCIM 2063 after 18 hrs by tube dilution method
# Format: functional
# Settings: NCIM 2063, 18 h
# Method in brief: as §3
row,Compound,MIC [µg/mL]
1,COC(=O)[C@H](Cc1ccc(O)cc1)NC(=O)[C@H](C)NC(=O)[C@H](Cc1c[nH]c2ccccc12)NC(=O)c1cc(-c2nc3cc(C)c(C)cc3[nH]2)ccc1O,12.5

# Tested on: Bacillus subtilis
# Assay: Antibacterial activity against Bacillus subtilis NCIM 2063 after 18 hrs by disc diffusion method
# Format: functional
# Settings: not given
# Method in brief: as §1
row,Compound,inhibition zone (IZ) [mm]
1,COC(=O)[C@H](Cc1ccc(O)cc1)NC(=O)[C@H](C)NC(=O)[C@H](Cc1c[nH]c2ccccc12)NC(=O)c1cc(-c2nc3cc(C)c(C)cc3[nH]2)ccc1O,13
